Test results taken from PubChem BioAssay AID652011 (Sanford-Burnham Center for Chemical Genomics, 2013).

Legend:
Assay in all cases: HIF reporter inhibition across pancreatic and renal lines – cell-based, luminescence, MIAPaCa-2, 786-0, panel, SAR follow-up (AID 652011)
[1] = target: Endothelial PAS domain-containing protein 1 (Homo sapiens) (UniProt Q99814); settings: MIAPaCa-2/PANC HIF reporter, luciferase luminescence, desferoxamine, overnight; HIF2a PANC cells; mean of runs
Summary of the method: (§1)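 Also added: desferoxamine added before compound. Dosing: compounds from 10 mM and 0.3125 mM stocks, 1% DMSO final. Timing: overnight seeding and compound exposure, 37 °C, 5% CO2, 10-min detection. Detection: luciferase luminescence with One-Glo reagent.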

[2] = test system: HIF1a; settings: MIAPaCa-2/PANC HIF reporter, luciferase luminescence, desferoxamine, overnight
Summary of the method: as §1

[3] = test system: HIF2a PANC; settings: MIAPaCa-2/PANC HIF reporter, luciferase luminescence, desferoxamine, overnight
Summary of the method: as §1

[4] = target: Hypoxia-inducible factor 1-alpha (Homo sapiens) (UniProt Q16665); settings: MIAPaCa-2/PANC HIF reporter, luciferase luminescence, desferoxamine, overnight; HIF1a; mean of runs
Chain of Hypoxia-inducible factor 1-alpha (Homo sapiens) (Q16665 whole entry, looked up): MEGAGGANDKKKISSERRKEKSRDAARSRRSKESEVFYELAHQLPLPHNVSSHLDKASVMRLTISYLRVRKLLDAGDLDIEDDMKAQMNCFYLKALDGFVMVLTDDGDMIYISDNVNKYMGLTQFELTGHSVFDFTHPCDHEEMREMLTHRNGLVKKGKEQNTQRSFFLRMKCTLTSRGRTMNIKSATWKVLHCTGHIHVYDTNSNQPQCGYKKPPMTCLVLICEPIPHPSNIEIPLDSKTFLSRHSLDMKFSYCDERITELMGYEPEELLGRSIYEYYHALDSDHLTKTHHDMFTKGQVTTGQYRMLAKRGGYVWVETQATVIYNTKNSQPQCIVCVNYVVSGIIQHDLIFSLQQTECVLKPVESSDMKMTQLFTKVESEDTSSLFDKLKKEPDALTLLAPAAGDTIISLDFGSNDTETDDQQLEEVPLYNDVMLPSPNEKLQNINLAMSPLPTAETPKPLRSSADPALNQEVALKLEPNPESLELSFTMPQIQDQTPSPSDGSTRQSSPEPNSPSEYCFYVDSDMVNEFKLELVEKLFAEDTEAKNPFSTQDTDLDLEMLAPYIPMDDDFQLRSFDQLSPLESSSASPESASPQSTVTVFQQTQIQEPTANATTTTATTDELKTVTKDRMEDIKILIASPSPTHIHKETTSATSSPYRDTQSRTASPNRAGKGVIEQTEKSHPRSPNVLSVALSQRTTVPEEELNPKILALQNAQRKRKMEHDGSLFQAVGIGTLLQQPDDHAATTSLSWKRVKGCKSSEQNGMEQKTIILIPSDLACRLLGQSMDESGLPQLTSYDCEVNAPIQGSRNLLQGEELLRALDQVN
Summary of the method: as §1

[5] = run 1, individual run IC50, panel line
[6] = run 2, individual run IC50, panel line

Chain of Endothelial PAS domain-containing protein 1 (Homo sapiens) (Q99814 whole entry, looked up, the tested form may be a part): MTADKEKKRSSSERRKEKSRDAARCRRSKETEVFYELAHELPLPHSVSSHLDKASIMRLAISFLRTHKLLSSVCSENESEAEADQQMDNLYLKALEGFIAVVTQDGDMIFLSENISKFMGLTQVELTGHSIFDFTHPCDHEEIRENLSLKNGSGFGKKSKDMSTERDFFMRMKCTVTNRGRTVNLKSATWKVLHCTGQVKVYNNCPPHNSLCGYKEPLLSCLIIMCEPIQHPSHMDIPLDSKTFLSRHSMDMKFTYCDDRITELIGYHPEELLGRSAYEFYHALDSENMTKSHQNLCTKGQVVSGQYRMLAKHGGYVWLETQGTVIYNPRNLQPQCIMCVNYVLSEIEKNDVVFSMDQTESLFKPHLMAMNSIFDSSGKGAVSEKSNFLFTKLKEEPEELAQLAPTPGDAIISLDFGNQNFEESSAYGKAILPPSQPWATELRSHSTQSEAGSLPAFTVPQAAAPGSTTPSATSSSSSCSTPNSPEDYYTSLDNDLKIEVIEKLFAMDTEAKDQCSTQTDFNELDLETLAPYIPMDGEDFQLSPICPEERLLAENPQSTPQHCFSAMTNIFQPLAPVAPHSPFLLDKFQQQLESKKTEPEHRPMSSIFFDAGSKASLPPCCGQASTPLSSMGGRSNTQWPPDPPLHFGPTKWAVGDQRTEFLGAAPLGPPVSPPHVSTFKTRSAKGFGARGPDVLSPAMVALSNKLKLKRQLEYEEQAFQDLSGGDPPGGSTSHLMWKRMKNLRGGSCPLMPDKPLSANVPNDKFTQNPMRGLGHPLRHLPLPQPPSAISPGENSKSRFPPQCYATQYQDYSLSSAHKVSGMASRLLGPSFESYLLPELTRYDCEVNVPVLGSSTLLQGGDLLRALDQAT

| Compound | IC50 [1] | IC50 [2, 5] | IC50 [2, 6] | IC50 [3, 5] | IC50 [3, 6] | IC50 [4] |
| --- | --- | --- | --- | --- | --- | --- |
| CC(C)(C)c1ccc(-c2noc(CCC(=O)O)n2)cc1 | < 190 nM | < 190 nM | < 190 nM | < 190 nM | < 190 nM | < 190 nM |
| CC(C)(C)c1ccc(-c2noc(CCC(=O)Nc3cccc([N+](=O)[O-])c3)n2)cc1 | < 190 nM | 9870 nM | 6700 nM | < 190 nM | < 190 nM | 8290 nM |
| COc1ccccc1NC(=O)CCc1nc(-c2ccc(C(C)(C)C)cc2)no1 | < 190 nM | > 99000 nM | 647 nM | < 190 nM | < 190 nM | 647 nM |
| CCOc1ccc(-c2noc(CCC(=O)O)n2)cc1 | 5860 nM | 1170 nM | 1510 nM | 4440 nM | 7280 nM | 1340 nM |
| CC(C)(C)c1ccc(-c2noc(CCC(=O)Nc3cccnc3)n2)cc1 | < 190 nM | 38100 nM | 28600 nM | < 190 nM | < 190 nM | 33400 nM |
| CC(C)(C)c1ccc(-c2noc(CCC(=O)NC3CCCC3)n2)cc1 | < 190 nM | > 99000 nM | < 190 nM | < 190 nM | < 190 nM | 49600 nM |
| CCOc1ccccc1NC(=O)CCc1nc(-c2ccc(C(C)(C)C)cc2)no1 | < 190 nM | > 99000 nM | 973 nM | < 190 nM | < 190 nM | 973 nM |
| COC(=O)CCc1nc(-c2ccc(C(C)(C)C)cc2)no1 | < 190 nM | < 1000 nM | < 190 nM | < 190 nM | < 190 nM | < 190 nM |
| COc1cccc(NC(=O)CCc2nc(-c3ccc(C(C)(C)C)cc3)no2)c1 | < 190 nM | < 190 nM | 229 nM | < 190 nM | < 190 nM | 229 nM |
| CC(C)(C)c1ccc(-c2noc(CCC(=O)NC3CCCCC3)n2)cc1 | < 190 nM | > 99000 nM | 38000 nM | < 190 nM | < 190 nM | 38000 nM |
